Laboratory results from ChEMBL document CHEMBL3621182, “Adenosine analogs as inhibitors of tyrosyl-tRNA synthetase: Design, synthesis and antibacterial evaluation” (Bioorg Med Chem, 2015).
Values after ≈ are worked out from the molar mass of the structure shown.

What was measured:
[1] = tested on: Staphylococcus aureus; experiment: Antimicrobial activity against Staphylococcus aureus ATCC 6538 by MTT assay; type: functional
Method in brief: (§1)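 Broth microdilution in LB medium with MTT read-out. Compound stock 1000 µg/ml in DMSO, diluted serially with sterile medium (50% v/v DMSO in PBS). Inoculum about 10^5 cfu/mL, incubated at 37°C. Then 3 mg/mL MTT in PBS added, 4-5 h at room temperature. Dye extracted with 10% SDS containing 5% isopropanol and HCl for 8-10 h. Absorbance at 570 nm gives MIC50.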

[2] = tested on: Pseudomonas aeruginosa; experiment: Antimicrobial activity against Pseudomonas aeruginosa ATCC 9027 by MTT assay; type: functional; method in brief: as §1
[3] = tested on: Escherichia coli; experiment: Antimicrobial activity against Escherichia coli ATCC 8739 by MTT assay; type: functional; method in brief: as §1
[4] = Inhibition of Staphylococcus aureus tyrosyl-tRNA synthetase expressed in Escherichia coli assessed as reduction in tRNA aminoacylation pre-incubated for 10 mins before addition of Escherichia coli MRE600 tRNA and L-tyrosine
Method in brief: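 Tritiated tyrosine aminoacylation at 37°C. Mix (final): 100 mM Tris/Cl pH 7.9, 50 mM KCl, 16 mM MgCl2, 5 mM ATP, 3 mM DTT, 4 mg/ml E. coli MRE600 tRNA, 10 µM L-tyrosine including 0.3 µM L-[ring-3,5-3H]tyrosine. TyrRS (0.2 nM) preincubated 10 min at room temperature with a range of inhibitor concentrations. TCA precipitation onto filters, scintillation counting. Linear rates, under 50% tRNA acylation; IC50 at half activity.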

SMILES	MIC50 [1] [µg/mL]	MIC50 [2] [µg/mL]	MIC50 [3] [µg/mL]	IC50 [4] [µM]
Nc1ncnc2c1ncn2[C@@H]1O[C@H](COC(=O)Cc2cccc(Cl)c2)[C@@H](O)[C@H]1O	49.2 (≈ 117 µM)	35.1 (≈ 83.6 µM)	20.2 (≈ 48.1 µM)	6
Nc1ncnc2c1ncn2[C@@H]1O[C@H](COC(=O)Cc2ccc(Br)cc2)[C@@H](O)[C@H]1O	42.2 (≈ 90.9 µM)	19.3 (≈ 41.6 µM)	88.9 (≈ 191 µM)	5.2
CCCCCCCC(=O)OC[C@H]1O[C@@H](n2cnc3c(N)ncnc32)[C@H](O)[C@@H]1O	> 100	> 100	> 100	93
Cc1ccc(CC(=O)OC[C@H]2O[C@@H](n3cnc4c(N)ncnc43)[C@H](O)[C@@H]2O)cc1	47.4 (≈ 119 µM)	11.8 (≈ 29.5 µM)	16.4 (≈ 41.1 µM)	15
Nc1ncnc2c1ncn2[C@@H]1O[C@H](COC(=O)Cc2ccc(Cl)c(Cl)c2)[C@@H](O)[C@H]1O	48.5 (≈ 107 µM)	21.4 (≈ 47.1 µM)	19.4 (≈ 42.7 µM)	97
CC1(C)O[C@@H]2[C@H](O1)[C@@H](COC(=O)Cc1ccc(Br)cc1)O[C@H]2n1cnc2c(N)ncnc21	> 100	21.2 (≈ 42 µM)	> 100	5.6
COc1ccc(CC(=O)OC[C@H]2O[C@@H](n3cnc4c(N)ncnc43)[C@H](O)[C@@H]2O)cc1OC	> 100	10.2 (≈ 22.9 µM)	16.5 (≈ 37 µM)	> 100
Nc1ncnc2c1ncn2[C@@H]1O[C@H](COC(=O)Cc2ccccc2Cl)[C@@H](O)[C@H]1O	> 100	26.7 (≈ 63.6 µM)	7.4 (≈ 17.6 µM)	47
CCCCCC(=O)OC[C@H]1O[C@@H](n2cnc3c(N)ncnc32)[C@H](O)[C@@H]1O	> 100	> 100	> 100	77
CC1(C)O[C@@H]2[C@H](O1)[C@@H](COC(=O)Cc1ccc(F)cc1)O[C@H]2n1cnc2c(N)ncnc21	> 100	24.8 (≈ 55.9 µM)	76.2 (≈ 172 µM)	7.1
COc1ccc(CC(=O)OC[C@H]2O[C@@H](n3cnc4c(N)ncnc43)[C@@H]3OC(C)(C)O[C@@H]32)cc1OC	> 100	30.1 (≈ 62 µM)	47.3 (≈ 97.4 µM)	> 100
O=C(O)c1cn(C2CC2)c2cc(N3CCNCC3)c(F)cc2c1=O [CIPROFLOXACIN]	–	0.1 (≈ 0.302 µM)	0.67 (≈ 2.02 µM)	–
Nc1ncnc2c1ncn2[C@@H]1O[C@H](COC(=O)Cc2ccc(O)cc2)[C@@H](O)[C@H]1O	44.3 (≈ 110 µM)	25.9 (≈ 64.5 µM)	9.8 (≈ 24.4 µM)	23
Cc1ccc(CC(=O)OC[C@H]2O[C@@H](n3cnc4c(N)ncnc43)[C@@H]3OC(C)(C)O[C@@H]32)cc1	> 100	14.1 (≈ 32.1 µM)	27 (≈ 61.4 µM)	17
Nc1ncnc2c1ncn2[C@@H]1O[C@H](COC(=O)c2ccc(Br)cc2)[C@@H](O)[C@H]1O	> 100	22.7 (≈ 50.4 µM)	10.1 (≈ 22.4 µM)	62
Nc1ncnc2c1ncn2[C@@H]1O[C@H](COC(=O)Cc2cccc(Br)c2)[C@@H](O)[C@H]1O	> 100	27.4 (≈ 59 µM)	38.1 (≈ 82.1 µM)	3.3
Nc1ncnc2c1ncn2[C@@H]1O[C@H](COC(=O)c2ccccc2)[C@@H](O)[C@H]1O	67.4 (≈ 181 µM)	21.9 (≈ 59 µM)	33.7 (≈ 90.7 µM)	39
Nc1ncnc2c1ncn2[C@@H]1O[C@H](COC(=O)Cc2ccccc2F)[C@@H](O)[C@H]1O	51.4 (≈ 127 µM)	35.8 (≈ 88.8 µM)	23.6 (≈ 58.5 µM)	40
CC1(C)O[C@@H]2[C@H](O1)[C@@H](COC(=O)Cc1ccccc1F)O[C@H]2n1cnc2c(N)ncnc21	> 100	25.5 (≈ 57.5 µM)	25.7 (≈ 58 µM)	44

SMILES	MIC50 [1] [µg/mL]	MIC50 [2] [µg/mL]	MIC50 [3] [µg/mL]	IC50 [4] [µM]
CC1(C)O[C@@H]2[C@H](O1)[C@@H](COC(=O)Cc1cccc(Br)c1)O[C@H]2n1cnc2c(N)ncnc21	38.3 (≈ 75.9 µM)	18.8 (≈ 37.3 µM)	40.6 (≈ 80.5 µM)	3.7
CC1(C)O[C@@H]2[C@H](O1)[C@@H](COC(=O)Cc1cccc(Cl)c1)O[C@H]2n1cnc2c(N)ncnc21	44.9 (≈ 97.6 µM)	22 (≈ 47.8 µM)	27.8 (≈ 60.4 µM)	6.3
CC1(C)O[C@@H]2[C@H](O1)[C@@H](COC(=O)Cc1ccc(Cl)c(Cl)c1)O[C@H]2n1cnc2c(N)ncnc21	40.2 (≈ 81.3 µM)	19.3 (≈ 39 µM)	34 (≈ 68.8 µM)	> 100
CC(=O)OC[C@H]1O[C@@H](n2cnc3c(N)ncnc32)[C@H](O)[C@@H]1O	> 100	58.2 (≈ 188 µM)	77.6 (≈ 251 µM)	–
CC1(C)O[C@@H]2[C@H](O1)[C@@H](COC(=O)Cc1ccccc1Cl)O[C@H]2n1cnc2c(N)ncnc21	> 100	28 (≈ 60.9 µM)	29 (≈ 63.1 µM)	47
CC1(C)O[C@@H]2[C@H](O1)[C@@H](COC(=O)Cc1cccc(O)c1)O[C@H]2n1cnc2c(N)ncnc21	> 100	25.9 (≈ 58.7 µM)	18.9 (≈ 42.8 µM)	9.6
Nc1ncnc2c1ncn2[C@@H]1O[C@H](COC(=O)Cc2cccc(O)c2)[C@@H](O)[C@H]1O	> 100	27.3 (≈ 68 µM)	37 (≈ 92.2 µM)	9.3
Nc1ncnc2c1ncn2[C@@H]1O[C@H](COC(=O)c2cccc(Cl)c2)[C@@H](O)[C@H]1O	9.4 (≈ 23.2 µM)	8.7 (≈ 21.4 µM)	11.3 (≈ 27.8 µM)	28
CCCC(=O)OC[C@H]1O[C@@H](n2cnc3c(N)ncnc32)[C@H](O)[C@@H]1O	> 100	87.3 (≈ 259 µM)	> 100	65
CC1(C)O[C@@H]2[C@H](O1)[C@@H](COC(=O)Cc1ccc(O)cc1)O[C@H]2n1cnc2c(N)ncnc21	> 100	17.4 (≈ 39.4 µM)	44.6 (≈ 101 µM)	19
Nc1ncnc2c1ncn2[C@@H]1O[C@H](COC(=O)Cc2cccc(F)c2)[C@@H](O)[C@H]1O	9.2 (≈ 22.8 µM)	0.08 (≈ 0.198 µM)	1.3 (≈ 3.22 µM)	0.8
Nc1ncnc2c1ncn2[C@@H]1O[C@H](COC(=O)c2ccc(Cl)cc2)[C@@H](O)[C@H]1O	> 100	19.3 (≈ 47.6 µM)	28.1 (≈ 69.2 µM)	43
Nc1ncnc2c1ncn2[C@@H]1O[C@H](COC(=O)Cc2ccccc2O)[C@@H](O)[C@H]1O	37.8 (≈ 94.2 µM)	26 (≈ 64.8 µM)	15.9 (≈ 39.6 µM)	44
Nc1ncnc2c1ncn2[C@@H]1O[C@H](COC(=O)c2ccc(F)cc2)[C@@H](O)[C@H]1O	> 100	11.2 (≈ 28.8 µM)	24.8 (≈ 63.7 µM)	51
CCCCCCCCCC(=O)OC[C@H]1O[C@@H](n2cnc3c(N)ncnc32)[C@H](O)[C@@H]1O	> 100	> 100	> 100	> 100
Nc1ncnc2c1ncn2[C@@H]1O[C@H](COC(=O)Cc2ccc(Cl)cc2)[C@@H](O)[C@H]1O	13.8 (≈ 32.9 µM)	19.9 (≈ 47.4 µM)	7.7 (≈ 18.3 µM)	8.1
CC1(C)O[C@@H]2[C@H](O1)[C@@H](COC(=O)Cc1cccc(F)c1)O[C@H]2n1cnc2c(N)ncnc21	> 100	12.9 (≈ 29.1 µM)	60.3 (≈ 136 µM)	1.1
CC1(C)S[C@@H]2[C@H](NC(=O)Cc3ccccc3)C(=O)N2[C@H]1C(=O)O [PENICILLIN G SODIUM]	0.54	–	–	–
